TLR4-MyD88 BLA: inhibitors of TLR4-MyD88 association in cells, primary screen, cell-based, HeLa CL3-4, BLA complementation, FRET ratio; Toll-like receptor 4 (Homo sapiens) + Myeloid differentiation primary response protein …; HeLa CL3-4 TLR4/MyD88 BLA complementation; inhibition, % at 8.4 µM; 0.18% of 200,000 active; AID 861, 2007; in the data active = inhibition above about 25%
MT1-MMP act inh: blockers of MT1-MMP proenzyme processing, primary screen, HT1080 RFP-PRO-GFP cells, GFP/RFP fluorescence. GFP/RFP ratio fluorescence, overnight; percent of plate control window, DMSO zero. GFP/RFP ratio change, % at 20 µM. 0.061% of 360,000 active. AID 651647, 2012;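 active = GFP/RFP ratio change of at least 30% with cell ATP level not reduced by more than half and red fluorescence within 50% of control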
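Test system: HT1080 RFP-PRO-GFP cells; Benchmarks: DMSO and RFP-L50D-GFP cell wells; Timing: cells overnight before dosing, compound overnight, 37 °C, 5% CO2; Compound: one 20 µM compound dose with 1% DMSO; Read-out: GFP/RFP fluorescence ratio.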
TLR9-MyD88 block: inhibitors of TLR9-MyD88 association in cells, primary screen, cell-based, CHO, BLA complementation, fluorescence | Toll-like receptor 9 (Homo sapiens) + Myeloid differentiation primary response protein … | CCF4 FRET ratio | inhibition, % at 4.98 µM | 0.21% of 340,000 active | AID 504734, 2011;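 active = inhibition above the mean over all tested compounds plus 3 SD, cut at about 21% in these data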
SKN-1 block: suppressors of acrylamide-induced Pgst-4::GFP reporter in worms, primary screen, SKN-1 inhibitor project, whole organism, uHTS, GFP/RFP fluorescence ratio, strain VP596; C. elegans VP596 Pgst-4::GFP/RFP ratio, 24 h; inhibition, % at 21.8 µM; 0.49% of 360,000 active; AID 624304, 2012;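 active = interference check ratio from 0.5 to 1.5 plus GFP to RFP signal ratio inhibition reaching or exceeding a fixed threshold, cut at about 30% in these data, passing the limit was not always enough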
NOD2 RIPK2 PPI: NOD2-RIPK2 binding disruptors in cells, primary screen, fluorescence, CHO cells, BLA complementation; Receptor-interacting serine/threonine-protein kinase 2 (Homo sapiens), O43353; CCF4 ratio; inhibition, % at 4.98 µM; 0.38% of 360,000 active; AID 624267, 2012; in the data active = inhibition above about 21%
Target sequence (O43353 whole entry, looked up): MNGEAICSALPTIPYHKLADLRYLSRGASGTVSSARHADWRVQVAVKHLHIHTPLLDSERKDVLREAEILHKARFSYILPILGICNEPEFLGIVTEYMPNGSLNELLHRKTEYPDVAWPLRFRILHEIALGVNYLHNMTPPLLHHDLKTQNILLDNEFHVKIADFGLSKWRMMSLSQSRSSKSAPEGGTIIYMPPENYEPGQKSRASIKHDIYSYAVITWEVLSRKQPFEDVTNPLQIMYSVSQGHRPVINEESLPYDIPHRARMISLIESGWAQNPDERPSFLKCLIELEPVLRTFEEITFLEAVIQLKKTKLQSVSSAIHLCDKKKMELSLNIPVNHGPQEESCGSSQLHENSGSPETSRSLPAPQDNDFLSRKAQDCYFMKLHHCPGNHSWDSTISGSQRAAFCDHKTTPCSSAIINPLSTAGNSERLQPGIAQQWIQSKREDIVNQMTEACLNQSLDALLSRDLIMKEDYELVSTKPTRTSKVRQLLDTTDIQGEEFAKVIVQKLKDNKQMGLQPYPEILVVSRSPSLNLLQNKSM
MT1-MMP conf: MT1-MMP activation inhibitors, hit retest, confirmation, single concentration, fluorescence, HT1080 RFP-PRO-GFP cells. shares compounds with MT1-MMP act inh. GFP and RFP fluorescence ratio, overnight. inhibition, % at 20 µM. 10% of 200 active;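 active = inhibition of at least 50% in the primary cell screen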
Of the large screens only hits and unclear results are named; the others gave an inactive call (follow-up assays come after a bar, where shown). Rows were chosen to be rich in hits. Some 0.99% of all compounds tested hit in one or more screens of this group.

COC(=O)C1=C(c2ccc(OC)c(OC)c2)C[C@@H]2CC[C@H]1N2C(=O)N1CCCC1	MT1-MMP act inh 34 (no result: TLR4-MyD88 BLA) | MT1-MMP conf inactive
O=C(C1CCCCC1)N1Cc2ccccc2-n2nncc2C1	none (no result: TLR4-MyD88 BLA)
O=c1[nH]c(=S)n(C2CC2)c(O)c1/C=N/Nc1ccccc1	MT1-MMP act inh 61 | MT1-MMP conf inactive
C=CCNC(=S)N1Cc2ccccc2-n2nncc2C1	none (no result: TLR4-MyD88 BLA)
Cn1cccc1/C=C1/C(=O)NC(=S)N(Cc2ccc(F)cc2)C1=O	MT1-MMP act inh 39 (no result: TLR4-MyD88 BLA) | MT1-MMP conf inactive
CCOC(=O)[C@]12Cc3cc(OC)ccc3[C@H]1N(C)C(=O)c1ccccc12	none (no result: TLR4-MyD88 BLA, TLR9-MyD88 block)

Bioassay records as filed in PubChem BioAssay.
